High-throughput results (PubChem)
GPR7 antagonist = antagonists of human GPR7 (neuropeptides B/W receptor 1); AID 1861; P48145; inhibition, % at 4.4 µM; GPR7-expressing cells, fluorescence antagonist assay; hit rate 1.1% among 290,000; in the data active means inhibition above about 16%, passing the limit was not always enough;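 further: cells stimulated with the agonist NPW; 0% = agonist with vehicle and 100% = vehicle without agonist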
Target sequence (P48145 whole entry, looked up): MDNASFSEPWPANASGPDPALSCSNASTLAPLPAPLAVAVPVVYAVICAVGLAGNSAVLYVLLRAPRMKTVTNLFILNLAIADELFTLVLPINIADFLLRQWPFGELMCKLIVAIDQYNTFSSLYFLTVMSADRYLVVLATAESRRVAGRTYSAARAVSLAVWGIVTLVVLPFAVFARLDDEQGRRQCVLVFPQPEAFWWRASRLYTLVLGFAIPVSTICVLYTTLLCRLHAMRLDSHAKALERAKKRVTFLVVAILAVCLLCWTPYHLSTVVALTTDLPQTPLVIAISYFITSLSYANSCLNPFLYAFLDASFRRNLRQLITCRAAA
zfTRPN1 agonist = activates the zebrafish TRPN1 channel; HEK293 zebrafish TRPN1-YFP, Fluo-8 calcium fluorescence; 100% = response to 87 µM carbachol; activation, % at 3 µM; hit rate 0.18% among 220,000;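 active means activation above its plate's cutoff, the mean activation of test wells on that plate plus 3 SD, cut at about 19% in these data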;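 further: 0% = DMSO alone and 100% = 87 µM carbachol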
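Control set: carbachol 87 µM as high control, DMSO as low control; system: HEK293 stable line with zebrafish TRPN1-YFP; read-out: % activation versus carbachol response; detection: intracellular calcium fluorescence with Fluo-8; doses: single test compound dose, 3 µM nominal, 0.3% DMSO; schedule: dye 1 h 37 °C plus 30 min RT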
CRFBP-R2 block = blocks CRF-induced signaling of the CRF-BP/CRF-R2 complex; inhibition, % at 11.8 µM; hit rate 0.59% among 350,000; HEK293 CRF-R2/CRF-BP, CRF-induced calcium fluorescence; AID 588475;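 active means inhibition of the ligand-induced calcium signal above about 50% at the single tested concentration, limit read from the data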
CRFR2-BP ag = CRF-BP/CRF-R2 complex agonism. HEK293 CRF-R2/CRF-BP, calcium dye fluorescence (FLIPR); percent of saturating CRF peptide response. activation, % at 13.2 µM. hit rate 0.46% among 350,000;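 active means activation of at least 50%, plus an integration ratio under a set limit after plate pattern correction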;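 further: plate controls were neutral control wells without compound for no effect and CRF at EC100 for full effect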
TRPML3 ag = agonists of human TRPML3 channel | hit rate 0.29% among 220,000 | activation, % at 3 µM | HEK293 TRPML3-YFP, Fluo-8 calcium fluorescence; 100% = the carbachol control signal;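 active means activation above its plate's cutoff, the mean activation of the plate's test wells plus 3 SD, cut at about 12% in these data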;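 further: 0% = DMSO only wells and 100% = carbachol wells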
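Material: HEK293 cells stably carrying human TRPML3-YFP; compound dosing: single dose, 3 µM final nominal compound, 0.3% DMSO final; incubation: 1-h 37 °C dye load, 5-s basal, 120-s post-compound reads; technique: Fluo-8 intracellular calcium fluorescence, excitation 470-495 nm, emission 515-575 nm; read-out basis: percent activation from peak-to-basal fluorescence ratio, scaled between DMSO and carbachol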
GPR7 antag cf = human GPR7 antagonism, confirmation assay | shares compounds with GPR7 antagonist | GPR7-expressing cells, calcium fluorescence antagonist mode | inhibition, % at 4.4 µM | hit rate 52% among 2,400 | AID 1952; in the data active means inhibition above about 24%;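 further: stimulated with the GPR7 agonist NPW; 0% = agonist plus vehicle and 100% = vehicle alone without agonist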
MCHR1 antagonist = MCHR1 (human) antagonism in GPR7 counter-screen | shares compounds with GPR7 antagonist | MCHR1-expressing cells, fluorescence antagonist assay | inhibition, % at 4.4 µM | hit rate 62% among 2,400 | AID 2148; in the data active means inhibition above about 22%;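 further: 0% = vehicle with agonist and 100% = vehicle without agonist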
Starred values were filed as active, the others as inactive; . = not tested or not shown. Sampled rows, rich in hits. Any-hit rate of the full collection: about 2%.

SMILES	GPR7 antagonist	zfTRPN1 agonist	CRFBP-R2 block	CRFR2-BP ag	TRPML3 ag	GPR7 antag cf	MCHR1 antagonist
COc1ccc(C(=O)CC(c2ccc3c(c2)OCO3)c2c(O)c3ccccc3oc2=O)cc1OC (centres undefined)	.	.	13	-1	.	.	.
CC(=O)c1cn(CC(=O)NCCc2c[nH]c3ccccc23)c2ccccc12	25*	.	-2	1	.	3	51*
CCn1cc(C=C2C(=O)N(C)C(=O)N(C)C2=O)c2ccccc21	32*	.	-4	14	.	-8	9
CN(C)C1(CNC(=O)Nc2ccc(Cl)c(Cl)c2)CCCCC1	30*	.	-5	2	.	43*	47*
CCN(CC)c1ccc(/C=C/[N+](=O)[O-])cc1	22*	47*	-282	251*	36*	55*	84*
COC(=O)Cn1cc(C=C2C(=O)NC(=O)NC2=O)c2ccccc21	20	.	-26	0	.	.	.
C[C@@H]1CN([C@@H](C)CO)C(=O)CCCn2nncc2CO[C@@H]1CN(C)C(=O)Oc1cccc2ccccc12	.	.	-2	2	.	.	.
COc1ccc(-n2c(O)c(/C(C)=N/Nc3ccccc3)c(=O)[nH]c2=O)cc1	-7	0	7	-1	1	.	.
COC(=O)C1=C(c2ccc(OC(F)(F)F)cc2)C[C@@H]2CC[C@H]1N2C(=O)NCCOc1ccc(OC)cc1	.	.	-5	1	.	.	.
Cc1cc(C)c(S(=O)(=O)N2Cc3ccccc3-n3nncc3C2)c(C)c1	.	.	-2	-3	.	.	.
COC(=O)C(O)(c1ccc(NC(=S)NC(=O)c2ccc(Cl)cc2Cl)cc1)C(F)(F)F (centres undefined)	33*	7	-109	37	4	56*	60*
CC(=O)NCCc1c[nH]c2ccccc12	-2	.	-8	1	.	.	.
CNC(C)Cc1ccccc1Sc1ccc(O)cc1 (centres undefined)	30*	1	-26	0	0	30*	30*
O=C(c1ccc(F)cc1)C(Cc1ccccc1)N1CCCCC1 (centres undefined)	0	-2	-12	1	0	.	.
Cc1cc(/C=C2/C(=O)NC(=O)N(c3ccc(Br)cc3)C2=O)c(C)n1C	-1	0	-23	0	1	.	.
CC(C(=O)c1c[nH]c2ccccc12)N1CCc2ccccc2C1 (centres undefined)	22*	2	5	1	0	14	17
COC(=O)C(O)(c1ccc(NC(=S)NC(=O)c2ccc(Cl)cc2Cl)c(C)c1)C(F)(F)F (centres undefined)	8	19	-120	31	4	.	.
COC(=O)C1=C(c2ccc(OC)c(OC)c2)C[C@@H]2CC[C@H]1N2C(=O)NCc1ccco1	.	.	10	-2	.	.	.
O=C(O)Cn1cc(/C=C2\C(=O)NC(=O)N(c3ccc(F)cc3)C2=O)c2ccccc21	1	.	.	.	.	.	.
CCOC(=O)C(O)(c1ccc(NC(=S)NC(=O)c2ccc(Cl)cc2Cl)cc1)C(F)(F)F (centres undefined)	60*	16	-190	148*	7	86*	93*
CCOC(=O)C(O)(c1ccc(NC(=S)NC(=O)c2ccc(Cl)cc2Cl)c(C)c1)C(F)(F)F (centres undefined)	88*	22*	-202	114*	12*	93*	97*
COc1cc(C)c(CNCCc2c[nH]c3ccccc23)cc1C	38*	.	-18	7	.	22	55*
